According to PubChem BioAssay AID1885 (Broad Institute, 2009):
Among all 300,000 compounds or so, about 4,400 (1.5%) were called active.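 Rule for the calls: active = mean inhibition across valid replicates above about 55% (limit read from the data); inconclusive = mean below that limit but half or more replicates reach it; inactive = mean below it, under half of replicates reach it.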 This excerpt belongs to a sample that is enriched for actives.

assay: Trypanosoma cruzi replication blockers in host cells – luminescence, NIH3T3 host cells, primary screen (AID 1885);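 note: signal also drops with host cell toxicity which is not excluded here; 0% = plate median of DMSO wells and 100% = zero luminescence signal; higher percent means less beta-gal luminescence so fewer parasites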; details: T. cruzi beta-gal in NIH3T3, luminescence, 90 h; hits give high values; concentration not given here
In short: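 Assay system: NIH/3T3 host cells with β-galactosidase reporter T. cruzi; input: 5,000 host fibroblasts per well; compound: single 50 nL compound addition per well in DMSO; timing: ≥90 h infection period, 3 h prior cell attachment; measured by: GalScreen β-gal luminescence, detergent lysis, 60 min; evaluation: percent inhibition of parasite-derived β-gal signal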

| SMILES | inhibition |
| --- | --- |
| CN1CCN(CC(=O)C23CC4CC(CC(C4)C2)C3)CC1 | 56.4% (active) |
| COc1cc(/C=C2/SC(=S)N(Cc3ccccc3)C2=O)cc(OC)c1O | -5.6% (inactive) |
| Cc1ccc(Nc2c3c(nc4ccccc24)CCC3)cc1 | 39.2% (inactive) |
| Clc1c(OCCCn2ccnc2)ccc2ccccc12 | 61.3% (active) |
| CN(CC(=O)Nc1ccccc1Cl)C(=O)c1ccccc1SCC(=O)N1CCCC1 | 2.13% (inactive) |
| CCNC(=O)COC(=O)CCNC(=O)c1cccc(C)c1 | 8.59% (inactive) |
| O=C(NCCC1CCCCN1S(=O)(=O)c1ccccc1)C(=O)NCC1CCCO1 (stereo not given) | -5.32% (inactive) |
| Oc1c(C(c2ccccn2)N2CCOCC2)ccc2cccnc12 (stereo not given) | 10.2% (inactive) |
| Cc1ccc(Nc2nc(CSc3nnc(-c4ccncc4)n3-c3ccccc3C)cs2)cc1 | 57.4% (active) |
| CCC(C)(C)n1nnnc1C(c1ccccc1OC)N1CCSCC1 (stereo not given) | -14.5% (inactive) |
| Cc1oc(C)c(C(=O)NCCCC(=O)O)c1C(=O)NCCCC(=O)O | -21.2% (inactive) |
| Cc1cc(C)n(S(=O)(=O)c2cccc([N+](=O)[O-])c2)n1 | 19.3% (inactive) |
| COc1cccc(C(=O)Nc2cc3c(cc2Br)OCCCO3)c1 | 11.1% (inactive) |
| O=C1N[C@@H](Cc2ccccc2)C(=O)N2[C@H]1C[C@]1(Br)c3ccccc3N(S(=O)(=O)c3ccccc3)[C@H]21 | -12.8% (inactive) |
| CCN1C(=O)[C@H]2[C@@H](c3ccc(-c4ccc(F)cc4)cc3)N[C@@](Cc3ccccc3)(C(=O)OC)[C@H]2C1=O | 41.5% (inactive) |
| COc1cc2ccccc2cc1C(=O)Nc1nc(C)c(C(C)=O)s1 | -2.79% (inactive) |
| Brc1cnc2ccccc2c1N1CCCCC1 | 0.276% (inactive) |
| COCCN1C(=O)N(c2ccc(Cl)cc2)C(=O)C1CC(=O)Nc1cc(OC)cc(OC)c1 (stereo not given) | -12.9% (inactive) |
| CN=c1scc(-c2cc(OC)ccc2OC)n1/N=C/c1c(C)[nH]c2ccccc12 | 73.4% (active) |
| COc1ccc(NC(=O)CN(C)C(=O)c2ccc(NC3CC3)c([N+](=O)[O-])c2)cc1 | -6.67% (inactive) |
| COc1ccc(CN2CCCC(C(=O)c3ccc(Cl)cc3)C2)cc1Cn1cncn1 (stereo not given) | 67.8% (active) |
| CCCCn1c(N)c(N(CCOC)C(=O)c2cccc(S(=O)(=O)N3CCCCC3)c2)c(=O)[nH]c1=O | -8.61% (inactive) |
| COc1ccccc1C(=O)COC(=O)CSCC(=O)Nc1cc(C)on1 | -6.4% (inactive) |
| COc1ccc(CCNC(=O)CS(=O)(=O)Cc2nc(-c3ccc(C)cc3)oc2C)cc1OC | 5.37% (inactive) |
| Cc1ccccc1-n1c(SCC(=O)NCc2cccs2)nnc1-c1ccncc1 | 9.95% (inactive) |
| CN1CCN(C(=O)c2ccccc2NC(=O)COc2ccccc2Cl)CC1 | -5.23% (inactive) |
| CSc1ccccc1NC(=O)C(C)N1C(=O)c2ccccc2S1(=O)=O (stereo not given) | -1.05% (inactive) |
| Cc1c(NC(=O)CSc2nnnn2-c2ccc(C(=O)O)cc2)c(=O)n(-c2ccccc2)n1C | -12.6% (inactive) |

| SMILES | inhibition |
| --- | --- |
| Cc1nc(N2CCC(C)CC2)c2c(C)c(C(=O)Nc3cc(F)ccc3C)sc2n1 | 49.5% (inactive) |
| COc1ccc(C)cc1Nc1n[n+](-c2ccccc2)c(-c2cccc(Cl)c2Cl)s1 | 61.2% (active) |
| CCCCCCCCCCOC(=O)Cn1c(COc2ccc(C)cc2)[n+](C)c2ccccc21 | 46.2% (inactive) |
| Cc1n[nH]c(=O)c2c(NC(=O)COC(=O)c3ncc(Cl)c(Cl)c3Cl)oc(C)c12 | -10.3% (inactive) |
| CCOC(=O)C1=C(c2ccccc2)N=C2SCC(=O)N2C1c1ccc(O)c(OC)c1 (stereo not given) | -14.5% (inactive) |
| COCCCNC(=S)N(CCN(C)C)Cc1cc2cc3c(cc2[nH]c1=O)OCCO3 | -7.66% (inactive) |
| COc1ccc(NS(=O)(=O)c2cc(NC(=O)C3CCCCC3)ccc2N2CCOCC2)cc1 | 8.84% (inactive) |
| CCC(Oc1ccccc1)C(=O)NCc1cccnc1 (stereo not given) | -4.42% (inactive) |
| CN(C)c1nc(Nc2ccc(Cl)c(Cl)c2)nc(N(C)C)n1 | 9.61% (inactive) |
| CC(NC(=O)CSc1nc2c(cc1C#N)CN(C)CC2)c1ccccc1 (stereo not given) | 1.88% (inactive) |
| CCOc1ccccc1C1CC(c2ccc(Cl)cc2)Nc2nc(N)nn21 (stereo not given) | 17.4% (inactive) |
| COc1ccccc1C(c1nnnn1C(C)(C)C)N1CCN(Cc2ccccc2)CC1 (stereo not given) | -3.59% (inactive) |
| CCc1ccccc1NC(=O)CN(C)S(=O)(=O)c1ccc2c(c1)c(=O)n(C)c(=O)n2C | -4.15% (inactive) |
| CCCCN(C(=O)c1ccc(C)o1)c1c(N)n(CCCC)c(=O)[nH]c1=O | -0.399% (inactive) |
| COc1ccc(N=Cc2c(O)[nH]c3ccccc23)cc1OC | -17.8% (inactive) |
| COc1ccc(-c2nc(CS(=O)(=O)CC(=O)NCc3cccc(Br)c3)c(C)o2)cc1 | -6.3% (inactive) |
| CS(=O)(=O)c1ccc2nc(NC(=O)c3ccc(N4CCCC4=O)cc3)sc2c1 | 0.975% (inactive) |
| CCCCn1c(N)c(N(CCOC)C(=O)c2cccc(S(=O)(=O)N(C)c3ccccc3)c2)c(=O)[nH]c1=O | 2.71% (inactive) |
| O=C(NNS(=O)(=O)c1ccc(F)cc1)C1CCCCC1 | -13.6% (inactive) |
| CC(=O)Nc1ccc(Nc2c3ccccc3nc3ccccc23)cc1 | 59.7% (active) |
| CC(C)CCNc1nc(N2CCCC2)c2c(c1C#N)CCN(C)C2 | 58.4% (active) |
| O=C(O)c1ccccc1CSc1nc2ccccc2s1 | -11.7% (inactive) |
| CCc1ccc(C(=O)NNC(=O)C2CCN(c3ncnc4sc(C)c(C)c34)CC2)cc1 | 24% (inactive) |
| CCCOc1ccc(C(=O)C(CCC(CNCC)C(=O)c2ccc(OCCC)cc2)CNCC)cc1 (stereo not given) | 56% (active) |
| CCOC(=O)c1sc(=S)n2c1[nH]c(=O)c1ccc(C(=O)OC)cc12 | 4.87% (inactive) |
| Cc1ccccc1C(=O)NCC(c1ccco1)N1CCc2ccccc21 (stereo not given) | 12% (inactive) |
| C=CS(=O)c1sc(Cl)c(N2CCOCC2)c1[N+](=O)[O-] (stereo not given) | 69.9% (active) |
